In general, Kd refers to the free concentration of one partner at which half of the binding sites on the other are occupied at equilibrium, for simple one-to-one binding.

Calls of active or inactive are those of the source. No cut-off for these calls is given here. Numbered stars: 1 amine (or outer) side, 2 acyl side, 3 side chain; on linkers, the order of the positions; unused ones are H or OH. Bridge positions count the residues as written; N and C are the ends. Square brackets hold non-standard residues; d marks the D form. Peptide text beside a SMILES is read from it. I, II: the chains in the order shown. ξ: configuration not given here. Gly(N(CH2)2(3-indolyl)) = O=C(O)CNCCc1c[nH]c2ccccc12; Gly(N-piperonyl) = O=C(O)CNCc1ccc2c(c1)OCO2; X1 = CC(c1ccccc1)N(CC(=O)[*:2])[*:1]; NFurfurylGly = O=C(O)CNCc1ccco1; NAllylGly = C=CCNCC(=O)O; Nleu = CC(C)CNCC(=O)O; Nlys = NCCCCNCC(=O)O; ξK = NCCCCC(N)C(=O)O; Ahx = NCCCCCC(=O)O; Nme = COCCNCC(=O)O; βAla = NCCC(=O)O

Here are results for 6 compounds from ChEMBL document CHEMBL1150420, “A peptoid antagonist of VEGF receptor 2 recognizes a 'hotspot' in the extracellular domain distinct from the hormone-binding site” (Bioorg Med Chem, 2008).

Assay [1] deals with T1, Vascular endothelial growth factor receptor 2 (Homo sapiens, UniProt P35968). The experiment in a line: Binding affinity to human recombinant VEGFR2 extracellular domain by ELISA like binding assay. An outline of the steps:
(§1)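 Plates coated overnight at 4 °C with recombinant human VEGFR ECD at 1 µg/mL in carbonate buffer pH 9.5, then washed and blocked. Serial dilutions of FITC-labelled peptoid in blocking buffer or TBST were added for 1 h at room temperature. After five PBS washes, retained fluorescence was read at 520 nm. KD was taken from the titration.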
In general terms: ELISA stands for enzyme-linked immunosorbent assay.

Assay [2] concerns the target Vascular endothelial growth factor receptor 1 (Homo sapiens) (UniProt P17948). Put plainly: Binding affinity to human recombinant VEGFR1(1-3) N terminal domain by ELISA like binding assay. An outline of the steps: as §1
Assay [3] has the same target. The experiment in a line: Binding affinity to human recombinant VEGFR1 extracellular domain by ELISA like binding assay. An outline of the steps:
as §1

Assay [4] addresses T1, Vascular endothelial growth factor receptor 2. Put plainly: Displacement of GU40C-FITC form human recombinant VEGFR2 extracellular domain by ELISA like binding assay.
The target is the same in assay [5]. The experiment in a line: Displacement of fluorescein-labeled GU40C4 from human recombinant VEGFR2 extracellular domain by ELISA like binding assay.

T1 sequence (P35968 whole entry, the tested form may be a part): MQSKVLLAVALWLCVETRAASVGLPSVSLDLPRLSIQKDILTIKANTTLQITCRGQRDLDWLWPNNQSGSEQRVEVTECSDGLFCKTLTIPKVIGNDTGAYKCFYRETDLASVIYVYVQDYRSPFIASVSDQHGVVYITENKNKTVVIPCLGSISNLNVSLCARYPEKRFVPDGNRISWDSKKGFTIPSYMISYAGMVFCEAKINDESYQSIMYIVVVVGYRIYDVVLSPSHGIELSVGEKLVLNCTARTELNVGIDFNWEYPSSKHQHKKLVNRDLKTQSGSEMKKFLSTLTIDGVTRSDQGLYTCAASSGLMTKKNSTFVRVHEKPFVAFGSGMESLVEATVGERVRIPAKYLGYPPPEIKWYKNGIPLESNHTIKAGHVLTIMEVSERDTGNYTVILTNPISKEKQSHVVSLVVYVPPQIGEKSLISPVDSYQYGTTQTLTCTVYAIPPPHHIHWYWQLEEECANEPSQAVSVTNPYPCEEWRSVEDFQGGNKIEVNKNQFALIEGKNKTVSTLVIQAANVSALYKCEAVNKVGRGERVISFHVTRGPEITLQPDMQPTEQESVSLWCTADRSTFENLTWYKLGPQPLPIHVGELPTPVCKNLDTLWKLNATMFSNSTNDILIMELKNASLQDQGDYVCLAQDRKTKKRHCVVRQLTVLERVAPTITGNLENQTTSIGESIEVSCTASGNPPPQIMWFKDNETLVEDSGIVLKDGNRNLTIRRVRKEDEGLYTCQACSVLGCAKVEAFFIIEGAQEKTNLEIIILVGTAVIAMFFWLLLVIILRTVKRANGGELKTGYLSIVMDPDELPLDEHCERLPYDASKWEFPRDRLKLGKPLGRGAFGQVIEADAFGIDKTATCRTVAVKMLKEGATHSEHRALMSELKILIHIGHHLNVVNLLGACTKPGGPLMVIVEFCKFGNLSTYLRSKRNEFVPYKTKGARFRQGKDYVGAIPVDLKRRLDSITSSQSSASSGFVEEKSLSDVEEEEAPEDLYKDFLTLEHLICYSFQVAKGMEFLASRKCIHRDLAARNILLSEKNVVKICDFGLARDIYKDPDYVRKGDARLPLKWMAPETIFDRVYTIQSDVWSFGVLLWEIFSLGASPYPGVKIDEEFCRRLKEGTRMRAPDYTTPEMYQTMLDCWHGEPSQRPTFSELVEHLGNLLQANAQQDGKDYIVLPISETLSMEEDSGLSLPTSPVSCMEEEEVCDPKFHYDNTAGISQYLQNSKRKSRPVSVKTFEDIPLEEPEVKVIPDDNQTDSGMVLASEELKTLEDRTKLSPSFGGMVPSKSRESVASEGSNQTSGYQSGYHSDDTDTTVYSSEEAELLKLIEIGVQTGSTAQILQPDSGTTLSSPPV
Sequence of Vascular endothelial growth factor receptor 1 (Homo sapiens) (P17948 whole entry, the tested form may be a part): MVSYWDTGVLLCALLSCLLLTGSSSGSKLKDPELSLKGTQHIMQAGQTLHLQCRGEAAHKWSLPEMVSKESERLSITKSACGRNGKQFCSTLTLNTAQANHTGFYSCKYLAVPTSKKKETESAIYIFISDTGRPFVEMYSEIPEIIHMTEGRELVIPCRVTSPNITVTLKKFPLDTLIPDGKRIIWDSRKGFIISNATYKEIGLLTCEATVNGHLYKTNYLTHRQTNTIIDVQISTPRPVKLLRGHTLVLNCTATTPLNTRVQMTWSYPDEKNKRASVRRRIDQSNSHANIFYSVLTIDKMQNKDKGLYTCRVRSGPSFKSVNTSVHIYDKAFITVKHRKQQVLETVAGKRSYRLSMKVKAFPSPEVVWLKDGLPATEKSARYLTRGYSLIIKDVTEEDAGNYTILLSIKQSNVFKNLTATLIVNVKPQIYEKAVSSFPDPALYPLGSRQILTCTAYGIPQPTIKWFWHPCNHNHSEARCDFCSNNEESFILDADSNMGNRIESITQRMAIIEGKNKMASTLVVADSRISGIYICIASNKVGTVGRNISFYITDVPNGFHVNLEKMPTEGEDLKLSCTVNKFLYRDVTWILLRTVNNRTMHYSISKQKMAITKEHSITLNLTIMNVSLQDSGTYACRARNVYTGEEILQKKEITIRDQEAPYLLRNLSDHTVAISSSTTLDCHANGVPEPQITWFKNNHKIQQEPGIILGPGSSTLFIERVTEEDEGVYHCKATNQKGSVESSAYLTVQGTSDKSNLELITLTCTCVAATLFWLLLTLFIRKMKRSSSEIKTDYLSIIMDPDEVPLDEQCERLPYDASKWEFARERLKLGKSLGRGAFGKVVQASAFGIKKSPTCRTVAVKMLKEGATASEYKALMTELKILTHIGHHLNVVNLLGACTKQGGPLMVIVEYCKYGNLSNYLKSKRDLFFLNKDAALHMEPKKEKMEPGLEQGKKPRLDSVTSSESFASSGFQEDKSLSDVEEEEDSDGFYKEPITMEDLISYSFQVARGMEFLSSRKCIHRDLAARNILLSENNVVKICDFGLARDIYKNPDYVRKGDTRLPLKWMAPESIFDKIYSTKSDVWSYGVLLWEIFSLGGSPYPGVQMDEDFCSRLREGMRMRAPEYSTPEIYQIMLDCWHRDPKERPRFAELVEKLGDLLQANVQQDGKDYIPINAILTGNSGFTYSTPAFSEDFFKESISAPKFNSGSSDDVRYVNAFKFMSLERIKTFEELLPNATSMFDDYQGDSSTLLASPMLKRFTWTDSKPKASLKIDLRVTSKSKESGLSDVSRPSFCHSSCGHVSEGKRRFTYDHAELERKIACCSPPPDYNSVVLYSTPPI

Take `CC(C)CN(CC(=O)N(CCCCN)CC(=O)N(CCCCN)CC(N)=O)C(=O)CN(CCCCN)C(=O)CN(CC(C)C)C(=O)CN(CCCCN)C(=O)CN(Cc1ccco1)C(=O)CN(CCCCN)C(=O)CNCCc1c[nH]c2ccccc12` (H-[Gly(N(CH2)2(3-indolyl))][Nlys][NFurfurylGly][Nlys][Nleu][Nlys][Nleu][Nlys][Nlys]-NH2): the Kd in assay [1] came to 1000 nM. Moreover, the outcome in assay [2], in assay [3] and in assay [4] was Active.
On to `CC(C)CN(CC(=O)N(CCCCN)CC(=O)N(CCCCN)CC(N)=O)C(=O)CN(CCCCN)C(=O)CN(Cc1ccc2c(c1)OCO2)C(=O)CN(CCCCN)C(=O)CN(CC(C)C)C(=O)CN(Cc1ccc2c(c1)OCO2)C(=O)CNCCCCN` (H-[Nlys][Gly(N-piperonyl)][Nleu][Nlys][Gly(N-piperonyl)][Nlys][Nleu][Nlys][Nlys]-NH2), for which the outcome in assay [1], in assay [2], in assay [3] and in assay [4] was Active.
As for `CC(C)CN(CC(=O)N(CCCCN)CC(=O)N(CC(=O)N(CC(=O)N(CCCCN)CC(=O)N(CC(=O)N(CCCCN)CC(=O)N(CCCCN)CC(N)=O)CC(C)C)Cc1ccc2c(c1)OCO2)C(C)c1ccccc1)C(=O)CNCCCCN` (configuration not stated) (H-[Nlys][Nleu][Nlys][X1][Gly(N-piperonyl)][Nlys][Nleu][Nlys][Nlys]-NH2), the Kd in assay [1] is 1000 nM. Also, the result in assay [2], in assay [3] and in assay [4] was Active.
`C=CCN(CC(=O)N(CC(=O)N(CCCCN)CC(=O)N(CCCCN)CC(N)=O)CC(C)C)C(=O)CN(CC(C)C)C(=O)CN(Cc1ccc2c(c1)OCO2)C(=O)CN(CCc1c[nH]c2ccccc12)C(=O)CN(CCCCN)C(=O)CNCCCCN` (H-[Nlys][Nlys][Gly(N(CH2)2(3-indolyl))][Gly(N-piperonyl)][Nleu][NAllylGly][Nleu][Nlys][Nlys]-NH2): the result in assay [1], in assay [2], in assay [3] and in assay [4] was Active.
Consider `C=CCN(CC(=O)N(CCc1c[nH]c2ccccc12)CC(=O)N(CCCCN)CC(=O)N(CC(=O)N(CCCCN)CC(=O)N(CCCCN)CC(N)=O)CC(C)C)C(=O)CN(CC(C)C)C(=O)CN(CCOC)C(=O)CNCCCCN` (H-[Nlys][Nme][Nleu][NAllylGly][Gly(N(CH2)2(3-indolyl))][Nlys][Nleu][Nlys][Nlys]-NH2), for which the outcome in assay [1], in assay [2], in assay [3] and in assay [4] was Active.
For `CC(C)CN(CC(=O)N(CCCCN)CC(=O)N(CC(=O)N(CC(=O)N(CCCCN)CC(=O)N(CC(=O)N(CCCCN)CC(=O)N(CCCCN)CC(=O)NCCCCCC(=O)NCCC(=O)NC(CCCCNC(=O)CN(CCCCN)C(=O)CN(CCCCN)C(=O)CN(CC(C)C)C(=O)CN(CCCCN)C(=O)CN(Cc1ccc2c(c1)OCO2)C(=O)CN(C(=O)CN(CCCCN)C(=O)CN(CC(C)C)C(=O)CNCCCCN)C(C)c1ccccc1)C(N)=O)CC(C)C)Cc1ccc2c(c1)OCO2)C(C)c1ccccc1)C(=O)CNCCCCN` (configuration not stated) (I: H-[Nlys][Nleu][Nlys][X1][Gly(N-piperonyl)][Nlys][Nleu][Nlys][Nlys][Ahx][βAla][ξK]-NH2 / II: H-[Nlys][Nleu][Nlys][X1][Gly(N-piperonyl)][Nlys][Nleu][Nlys][Nlys]; amide I:12-II:C), the outcome in assay [1] and in assay [5] was Active.
